In ChEMBL document CHEMBL4130626, “α-Arylidene Diacylglycerol-Lactones (DAG-Lactones) as Selective Ras Guanine-Releasing Protein 3 (RasGRP3) Ligands” (J Med Chem, 2018) one finds EC50, Ratio EC50 and inhibition data, which are given here for 1 molecule.

Active and inactive are the calls of the source. The rule behind the calls is not given here.

In assay [1] the target is T1, RAS guanyl-releasing protein 1 (Homo sapiens, UniProt O95267).
T1 sequence (O95267 whole entry): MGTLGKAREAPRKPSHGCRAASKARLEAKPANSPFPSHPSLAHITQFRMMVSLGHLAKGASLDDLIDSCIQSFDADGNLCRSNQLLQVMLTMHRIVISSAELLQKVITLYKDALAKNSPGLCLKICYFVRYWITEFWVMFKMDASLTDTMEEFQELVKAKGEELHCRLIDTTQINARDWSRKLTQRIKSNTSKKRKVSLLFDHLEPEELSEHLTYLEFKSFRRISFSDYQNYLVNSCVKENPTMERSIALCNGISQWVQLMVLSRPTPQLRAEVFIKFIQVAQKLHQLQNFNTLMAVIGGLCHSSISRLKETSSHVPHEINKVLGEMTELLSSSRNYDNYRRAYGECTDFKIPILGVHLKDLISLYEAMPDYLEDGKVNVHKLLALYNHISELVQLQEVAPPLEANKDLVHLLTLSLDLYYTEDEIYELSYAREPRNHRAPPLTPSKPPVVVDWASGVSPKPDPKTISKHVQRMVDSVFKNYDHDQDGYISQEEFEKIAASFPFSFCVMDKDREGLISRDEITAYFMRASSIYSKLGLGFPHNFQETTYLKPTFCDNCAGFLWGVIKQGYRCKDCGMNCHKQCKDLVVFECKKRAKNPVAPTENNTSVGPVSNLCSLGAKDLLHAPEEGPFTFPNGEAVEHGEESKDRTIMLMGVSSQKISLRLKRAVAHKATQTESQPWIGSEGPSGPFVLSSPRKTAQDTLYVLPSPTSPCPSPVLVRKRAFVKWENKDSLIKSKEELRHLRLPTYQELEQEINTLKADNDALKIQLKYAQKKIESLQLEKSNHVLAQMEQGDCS
In words: Activation of GFP-tagged RasGRP1 (unknown origin) expressed in HEK293 cells after 30 mins by immunoblot method. The class given is cell-based. The method, boiled down:
(§1)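 Cells expressing GFP-RasGRP1/3 (HEK293 or LNCaP, 48 h after plating, transfected; expression checked by fluorescence 24-48 h later) or Ramos with endogenous RasGRP3 treated with half-log increasing concentrations (max 10 µM), 1000 nM PMA or DMSO, 37 °C, 30 min, 5% CO2. RasGTP by Raf1 RBD bead pulldown and anti-Pan-Ras immunoblot; pERK by western blot. Band intensities normalized to 1000 nM PMA; EC50 from n = 3.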
For orientation: In western blotting, separated proteins are transferred to a membrane and probed.

The target of assay [2] is T1, RAS guanyl-releasing protein 1. Briefly: Activation of GFP-tagged RasGRP1 (unknown origin) expressed in human LNCAP cells after 30 mins by immunoblot method. It is filed as cell-based. The method, boiled down: as §1
Assay [3] addresses T2, Ras guanyl-releasing protein 3 (Homo sapiens, UniProt Q8IV61).
T2 sequence (Q8IV61 whole entry): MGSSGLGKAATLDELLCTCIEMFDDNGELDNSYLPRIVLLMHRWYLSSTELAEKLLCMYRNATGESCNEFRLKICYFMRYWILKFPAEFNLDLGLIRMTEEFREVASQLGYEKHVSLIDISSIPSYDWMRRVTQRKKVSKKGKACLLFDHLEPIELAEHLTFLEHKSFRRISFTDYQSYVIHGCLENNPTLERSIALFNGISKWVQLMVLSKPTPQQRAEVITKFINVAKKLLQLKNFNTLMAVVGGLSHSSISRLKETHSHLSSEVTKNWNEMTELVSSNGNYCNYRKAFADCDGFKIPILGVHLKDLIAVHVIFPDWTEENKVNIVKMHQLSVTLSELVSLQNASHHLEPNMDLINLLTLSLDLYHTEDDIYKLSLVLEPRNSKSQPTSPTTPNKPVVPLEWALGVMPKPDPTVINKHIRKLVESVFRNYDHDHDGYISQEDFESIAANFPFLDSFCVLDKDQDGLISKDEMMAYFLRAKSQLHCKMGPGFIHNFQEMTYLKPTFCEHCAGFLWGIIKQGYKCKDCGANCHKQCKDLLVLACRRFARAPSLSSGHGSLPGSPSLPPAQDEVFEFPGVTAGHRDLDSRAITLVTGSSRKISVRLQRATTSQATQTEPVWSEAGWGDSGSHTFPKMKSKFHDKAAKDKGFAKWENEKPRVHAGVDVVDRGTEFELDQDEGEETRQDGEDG
In words: Activation of RasGRP3 in human Ramos cells after 30 mins by immunoblot method. It is filed as cell-based. The method, boiled down: as §1

Assay [4] concerns the target T3, Protein kinase C delta type (Homo sapiens, UniProt Q05655). Briefly: Activation of PKCdelta (unknown origin) expressed in HEK293 cells harboring GFP-tagged RasGRP1 assessed as phosphorylation at ser299 residues after 30 mins by immunoblot method. The class given is cell-based. The method, boiled down: (§2)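 PKCδ activation read as phospho-S299 on western blots of lysates (50 µg protein, 10% SDS-PAGE, milk blocking, anti-PKCδS299 overnight). Cells: GFP-RasGRP1/3-transfected HEK293 or LNCaP, or Ramos, treated 30 min at 37 °C with half-log doses (maximum 10 µM), 1000 nM PMA or DMSO. Scanned intensities normalized to 1000 nM PMA; EC50 mean ± SEM, n = 3; values above 10 µM extrapolated.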

For assay [5], the target named is T3, Protein kinase C delta type. Briefly: Activation of PKCdelta in human Ramos cells expressing RasGRP3 assessed as phosphorylation at ser299 residues after 30 mins by immunoblot method. It is filed as cell-based. The method, boiled down: as §2
Assay [6] deals with T1, RAS guanyl-releasing protein 1. Briefly: Activation of GFP-tagged RasGRP1 (unknown origin) expressed in HEK293 cells assessed as ERK1/2 phosphorylation after 30 mins by immunoblot method. It is filed as cell-based. The method, boiled down:
as §1

Assay [7] has the same target. In words: Activation of GFP-tagged RasGRP1 (unknown origin) expressed in human LNCAP cells assessed as ERK1/2 phosphorylation after 30 mins by immunoblot method. It is filed as cell-based. The method, boiled down: as §1
Assay [8] addresses T2, Ras guanyl-releasing protein 3. Briefly: Activation of GFP-tagged RasGRP3 (unknown origin) expressed in human LNCAP cells assessed as ERK1/2 phosphorylation after 30 mins by immunoblot method. It is filed as cell-based. The method, boiled down: as §1
Assay [9] is filed under the species Homo sapiens. In words: Selectivity ratio of EC50 for PKCdelta (unknown origin) expressed in human LNCAP cells harboring GFP-tagged RasGRP3 to EC50 for GFP-tagged RasGRP3 (unknown origin) expressed in human LNCAP cells. It is filed as cell-based.
The species entered for assay [10] is Homo sapiens. Briefly: Selectivity ratio of EC50 for PKCdelta (unknown origin) expressed in human LNCAP cells harboring GFP-tagged RasGRP3 to EC50 for GFP-tagged RasGRP3 (unknown origin) expressed in human LNCAP cells assessed as ERK1/2 phosphorylation. It is filed as cell-based.
In assay [11] the target is T4, Ras guanyl-releasing protein 3 (Homo sapiens) (UniProt Q8IV61).
T4 sequence (whole entry): T2 sequence (Q8IV61 whole entry)
Briefly: Displacement of [3H]PDBu from full length MBP-tagged human RasGRP3 expressed in Escherichia coli BL21 (DE3) after 5 mins in presence of phosphatidylserine by scintillation counting. The method, boiled down: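 Competition of [3H]PDBu binding by polyethylene glycol precipitation, with 100 µg/ml phosphatidylserine and ≤0.003% Triton X-100, 5 min at 37 °C. Proteins: full-length purified human PKCα, PKCε; full-length RasGRP1; MBP-RasGRP3 from E. coli BL21(DE3) induced with 0.3 mM IPTG 6 h at room temperature. Ki mean ± SEM of ≥2 experiments, triplicate points.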
A general note: Displacement assays read how much labelled ligand stays bound in the presence of the test substance.

T3 sequence (Q05655 whole entry): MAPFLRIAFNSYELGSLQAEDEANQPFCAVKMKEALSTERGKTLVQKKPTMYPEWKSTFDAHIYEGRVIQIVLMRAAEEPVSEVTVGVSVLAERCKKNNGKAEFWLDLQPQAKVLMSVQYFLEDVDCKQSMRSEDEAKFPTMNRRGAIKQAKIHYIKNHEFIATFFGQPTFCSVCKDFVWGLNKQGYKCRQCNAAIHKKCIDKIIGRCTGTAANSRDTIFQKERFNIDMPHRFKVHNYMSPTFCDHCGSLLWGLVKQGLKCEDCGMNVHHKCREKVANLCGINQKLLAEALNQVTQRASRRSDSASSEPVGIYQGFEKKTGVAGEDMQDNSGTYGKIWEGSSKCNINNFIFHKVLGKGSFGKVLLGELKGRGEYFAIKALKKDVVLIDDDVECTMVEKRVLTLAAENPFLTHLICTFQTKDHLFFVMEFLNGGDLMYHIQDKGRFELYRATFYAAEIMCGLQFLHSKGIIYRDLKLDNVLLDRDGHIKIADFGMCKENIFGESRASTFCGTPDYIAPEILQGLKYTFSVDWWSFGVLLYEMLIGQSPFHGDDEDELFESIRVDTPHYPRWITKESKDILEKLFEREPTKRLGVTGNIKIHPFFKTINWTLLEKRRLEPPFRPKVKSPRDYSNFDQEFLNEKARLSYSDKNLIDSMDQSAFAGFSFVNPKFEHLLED

`Cn1cc(/C=C2\CC(CO)(COC(=O)C(C)(C)C)OC2=O)c2ccccc21` (stereo unspecified): the EC50 in [1] turned out to be 0.86 µM; in [2], 0.97 µM; in assay [3] it was 0.86 µM; in [4], 12.6 µM; in [5] it was 24.6 µM; in [6] it was 4.88 µM. For the same molecule, the EC50 in assay [7] was determined as 3.73 µM; in assay [8], 2.98 µM. Further, the Ratio EC50 in the assay filed under Homo sapiens [9] came to 12.9; in the assay filed under Homo sapiens [10] it was 2.8. Besides, the inhibition entry in assay [11] is “Active”.

Broadly, the EC50 is the concentration giving half of the maximal effect.
